Reference: ChEMBL document CHEMBL3864121, “Development of ebsulfur analogues as potent antibacterials against methicillin-resistant Staphylococcus aureus” (Bioorg Med Chem, 2016)
≈ marks a conversion by molar mass, not a printed value.

Legend:
Format in all cases: functional
Staphylococcus aureus [1] = test: Antibacterial activity against methicillin-resistant Staphylococcus aureus C19 measured after overnight incubation by broth double-dilution method
In short: (§1)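 MIC by broth double-dilution in liquid Mueller-Hinton medium. Values are reported in µg/mL.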

Staphylococcus aureus [2] = test: Antibacterial activity against methicillin-resistant Staphylococcus aureus 1 measured after overnight incubation by broth double-dilution method; in short: as §1
Staphylococcus aureus [3] = test: Antibacterial activity against methicillin-sensitive Staphylococcus aureus ATCC 25923 measured after overnight incubation by broth double-dilution method; in short: as §1
Staphylococcus aureus [4] = test: Antibacterial activity against methicillin-resistant Staphylococcus aureus USA600 measured after overnight incubation by broth double-dilution method; in short: as §1
Staphylococcus aureus [5] = test: Antibacterial activity against methicillin-resistant Staphylococcus aureus G6 measured after overnight incubation by broth double-dilution method; in short: as §1
Staphylococcus aureus [6] = test: Antibacterial activity against methicillin-sensitive Staphylococcus aureus ATCC 6538 measured after overnight incubation by broth double-dilution method; in short: as §1
Enterococcus faecalis [7] = test: Antibacterial activity against Enterococcus faecalis ATCC 29212 measured after overnight incubation by broth double-dilution method
In short: (§2)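 MIC by broth double-dilution in Mueller-Hinton medium. Re-testing at the time-kill inoculum used 1×10^6 CFU/mL.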

Staphylococcus aureus [8] = test: Antibacterial activity against methicillin-resistant Staphylococcus aureus BRS3 measured after overnight incubation by broth double-dilution method; in short: as §1
Staphylococcus aureus [9] = test: Antibacterial activity against methicillin-resistant Staphylococcus aureus USA200 measured after overnight incubation by broth double-dilution method; in short: as §1
Staphylococcus aureus [10] = test: Antibacterial activity against methicillin-resistant Staphylococcus aureus NRS77 measured after overnight incubation by broth double-dilution method; in short: as §1
[11] = system: Staphylococcus epidermidis; test: Antibacterial activity against Staphylococcus epidermidis ATCC 35984 measured after overnight incubation by broth double-dilution method; conditions: RP62A; in short: as §2
Staphylococcus aureus [12] = test: Antibacterial activity against methicillin-resistant Staphylococcus aureus G1 measured after overnight incubation by broth double-dilution method; in short: as §1
Staphylococcus aureus [13] = test: Antibacterial activity against methicillin-resistant Staphylococcus aureus C2 measured after overnight incubation by broth double-dilution method; in short: as §1
Staphylococcus aureus [14] = test: Antibacterial activity against methicillin-resistant Staphylococcus aureus NRS51 measured after overnight incubation by broth double-dilution method; in short: as §1
Enterococcus = test: Antibacterial activity against Vancomycin-resistant Enterococcus measured after overnight incubation by broth double-dilution method; in short: as §1
Staphylococcus aureus [15] = test: Antibacterial activity against methicillin-resistant Staphylococcus aureus USA100 measured after overnight incubation by broth double-dilution method; in short: as §1
Enterococcus faecium = test: Antibacterial activity against Enterococcus faecium BM4105-RF measured after overnight incubation by broth double-dilution method; in short: as §1
Staphylococcus aureus [16] = test: Antibacterial activity against methicillin-resistant Staphylococcus aureus G14 measured after overnight incubation by broth double-dilution method; in short: as §1
Staphylococcus aureus [17] = test: Antibacterial activity against methicillin-resistant Staphylococcus aureus S14 measured after overnight incubation by broth double-dilution method; in short: as §1
[18] = system: Mycolicibacterium smegmatis; test: Antibacterial activity against Mycobacterium smegmatis MC2-155 measured after overnight incubation by broth double-dilution method; conditions: str. MC2 155; in short: as §1
Staphylococcus aureus [19] = test: Antibacterial activity against methicillin-resistant Staphylococcus aureus C7 measured after overnight incubation by broth double-dilution method; in short: as §1
Staphylococcus aureus [20] = test: Antibacterial activity against methicillin-resistant Staphylococcus aureus ATCC 33591 measured after overnight incubation by broth double-dilution method; in short: as §1
Staphylococcus aureus [21] = test: Antibacterial activity against methicillin-resistant Staphylococcus aureus USA300 measured after overnight incubation by broth double-dilution method; in short: as §1
Staphylococcus aureus [22] = test: Antibacterial activity against methicillin-resistant Staphylococcus aureus C14 measured after overnight incubation by broth double-dilution method; in short: as §1
Staphylococcus aureus [23] = test: Antibacterial activity against methicillin-resistant Staphylococcus aureus 2 measured after overnight incubation by broth double-dilution method; in short: as §1
Listeria monocytogenes = test: Antibacterial activity against Listeria monocytogenes ATCC 19115 measured after overnight incubation by broth double-dilution method; in short: as §2
Enterococcus faecalis [24] = test: Antibacterial activity against Enterococcus faecalis ATCC 49533 measured after overnight incubation by broth double-dilution method; in short: as §2
Staphylococcus aureus [25] = test: Antibacterial activity against methicillin-sensitive Staphylococcus aureus ATCC 29213 measured after overnight incubation by broth double-dilution method; in short: as §1
Staphylococcus aureus [26] = test: Antibacterial activity against methicillin-resistant Staphylococcus aureus S24 measured after overnight incubation by broth double-dilution method; in short: as §1
Staphylococcus aureus [27] = test: Antibacterial activity against methicillin-resistant Staphylococcus aureus C16 measured after overnight incubation by broth double-dilution method; in short: as §1
Staphylococcus aureus [28] = test: Antibacterial activity against methicillin-resistant Staphylococcus aureus C1 measured after overnight incubation by broth double-dilution method; in short: as §1
Staphylococcus aureus [29] = test: Antibacterial activity against methicillin-resistant Staphylococcus aureus NRS4 measured after overnight incubation by broth double-dilution method; in short: as §1
Staphylococcus aureus [30] = test: Antibacterial activity against methicillin-resistant Staphylococcus aureus S22 measured after overnight incubation by broth double-dilution method; in short: as §1
Staphylococcus aureus [31] = test: Antibacterial activity against methicillin-resistant Staphylococcus aureus G12 measured after overnight incubation by broth double-dilution method; in short: as §1
Staphylococcus aureus [32] = test: Antibacterial activity against methicillin-resistant Staphylococcus aureus S17 measured after overnight incubation by broth double-dilution method; in short: as §1

Row | SMILES | MIC (Staphylococcus aureus [1]) | MIC (Staphylococcus aureus [2]) | MIC (Staphylococcus aureus [3]) | MIC (Staphylococcus aureus [4]) | MIC (Staphylococcus aureus [5]) | MIC (Staphylococcus aureus [6]) | MIC (Enterococcus faecalis [7]) | MIC (Staphylococcus aureus [8]) | MIC (Staphylococcus aureus [9]) | MIC (Staphylococcus aureus [10]) | MIC [11] | MIC (Staphylococcus aureus [12]) | MIC (Staphylococcus aureus [13]) | MIC (Staphylococcus aureus [14]) | MIC (Enterococcus) | MIC (Staphylococcus aureus [15]) | MIC (Enterococcus faecium) | MIC (Staphylococcus aureus [16]) | MIC (Staphylococcus aureus [17]) | MIC [18] | other results
1 | CCCCCCCCCCCCn1sc2ccccc2c1=O | 1 µg/mL (≈ 3.13 µM) | 0.25 µg/mL (≈ 0.782 µM) | 3.9 µg/mL (≈ 12.2 µM) | 7.8 µg/mL (≈ 24.4 µM) | 1 µg/mL (≈ 3.13 µM) | 62.5 µg/mL (≈ 196 µM) | > 125 µg/mL | 15.6 µg/mL (≈ 48.8 µM) | 7.8 µg/mL (≈ 24.4 µM) | 2 µg/mL (≈ 6.26 µM) | 0.25 µg/mL (≈ 0.782 µM) | 0.5 µg/mL (≈ 1.56 µM) | 1 µg/mL (≈ 3.13 µM) | 3.9 µg/mL (≈ 12.2 µM) | 1 µg/mL (≈ 3.13 µM) | 3.9 µg/mL (≈ 12.2 µM) | 3.9 µg/mL (≈ 12.2 µM) | 2 µg/mL (≈ 6.26 µM) | 1 µg/mL (≈ 3.13 µM) | 7.8 µg/mL (≈ 24.4 µM) | MIC (Staphylococcus aureus [19]): 2 µg/mL (≈ 6.26 µM); MIC (Staphylococcus aureus [20]): 2 µg/mL (≈ 6.26 µM); MIC (Staphylococcus aureus [21]): 7.8 µg/mL (≈ 24.4 µM); MIC (Staphylococcus aureus [22]): 15.6 µg/mL (≈ 48.8 µM); MIC (Staphylococcus aureus [23]): 1 µg/mL (≈ 3.13 µM); MIC (Listeria monocytogenes): 15.6 µg/mL (≈ 48.8 µM); MIC (Enterococcus faecalis [24]): > 125 µg/mL; MIC (Staphylococcus aureus [25]): 3.9 µg/mL (≈ 12.2 µM); MIC (Staphylococcus aureus [26]): 1 µg/mL (≈ 3.13 µM); MIC (Staphylococcus aureus [27]): 3.9 µg/mL (≈ 12.2 µM); MIC (Staphylococcus aureus [28]): 3.9 µg/mL (≈ 12.2 µM); MIC (Staphylococcus aureus [29]): 3.9 µg/mL (≈ 12.2 µM); MIC (Staphylococcus aureus [30]): 3.9 µg/mL (≈ 12.2 µM); MIC (Staphylococcus aureus [31]): 1 µg/mL (≈ 3.13 µM); MIC (Staphylococcus aureus [32]): 1 µg/mL (≈ 3.13 µM)
2 | CC(C)Cn1c(=O)c2ccccc2[s+]1[O-] (stereo not given) | > 125 µg/mL | > 125 µg/mL | > 125 µg/mL | > 125 µg/mL | > 125 µg/mL | > 125 µg/mL | > 125 µg/mL | > 125 µg/mL | > 125 µg/mL | > 125 µg/mL | > 125 µg/mL | > 125 µg/mL | > 125 µg/mL | > 125 µg/mL | > 125 µg/mL | > 125 µg/mL | > 125 µg/mL | > 125 µg/mL | > 125 µg/mL | > 125 µg/mL | MIC (Staphylococcus aureus [19]): > 125 µg/mL; MIC (Staphylococcus aureus [20]): > 125 µg/mL; MIC (Staphylococcus aureus [21]): > 125 µg/mL; MIC (Staphylococcus aureus [22]): > 125 µg/mL; MIC (Staphylococcus aureus [23]): > 125 µg/mL; MIC (Listeria monocytogenes): > 125 µg/mL; MIC (Enterococcus faecalis [24]): > 125 µg/mL; MIC (Staphylococcus aureus [25]): > 125 µg/mL; MIC (Staphylococcus aureus [26]): > 125 µg/mL; MIC (Staphylococcus aureus [27]): > 125 µg/mL; MIC (Staphylococcus aureus [28]): > 125 µg/mL; MIC (Staphylococcus aureus [29]): > 125 µg/mL; MIC (Staphylococcus aureus [30]): > 125 µg/mL; MIC (Staphylococcus aureus [31]): > 125 µg/mL; MIC (Staphylococcus aureus [32]): > 125 µg/mL
3 | CC(C)CCn1sc2ccccc2c1=O | 3.9 µg/mL (≈ 17.6 µM) | 3.9 µg/mL (≈ 17.6 µM) | > 125 µg/mL | 7.8 µg/mL (≈ 35.2 µM) | 3.9 µg/mL (≈ 17.6 µM) | 3.9 µg/mL (≈ 17.6 µM) | 7.8 µg/mL (≈ 35.2 µM) | 3.9 µg/mL (≈ 17.6 µM) | 7.8 µg/mL (≈ 35.2 µM) | 3.9 µg/mL (≈ 17.6 µM) | 3.9 µg/mL (≈ 17.6 µM) | 2 µg/mL (≈ 9.04 µM) | 3.9 µg/mL (≈ 17.6 µM) | 7.8 µg/mL (≈ 35.2 µM) | 2 µg/mL (≈ 9.04 µM) | 7.8 µg/mL (≈ 35.2 µM) | 7.8 µg/mL (≈ 35.2 µM) | 7.8 µg/mL (≈ 35.2 µM) | 1 µg/mL (≈ 4.52 µM) | 3.9 µg/mL (≈ 17.6 µM) | MIC (Staphylococcus aureus [19]): 3.9 µg/mL (≈ 17.6 µM); MIC (Staphylococcus aureus [20]): > 125 µg/mL; MIC (Staphylococcus aureus [21]): 7.8 µg/mL (≈ 35.2 µM); MIC (Staphylococcus aureus [22]): 3.9 µg/mL (≈ 17.6 µM); MIC (Staphylococcus aureus [23]): 7.8 µg/mL (≈ 35.2 µM); MIC (Listeria monocytogenes): > 125 µg/mL; MIC (Enterococcus faecalis [24]): 15.6 µg/mL (≈ 70.5 µM); MIC (Staphylococcus aureus [25]): 3.9 µg/mL (≈ 17.6 µM); MIC (Staphylococcus aureus [26]): 3.9 µg/mL (≈ 17.6 µM); MIC (Staphylococcus aureus [27]): 7.8 µg/mL (≈ 35.2 µM); MIC (Staphylococcus aureus [28]): 3.9 µg/mL (≈ 17.6 µM); MIC (Staphylococcus aureus [29]): 3.9 µg/mL (≈ 17.6 µM); MIC (Staphylococcus aureus [30]): 7.8 µg/mL (≈ 35.2 µM); MIC (Staphylococcus aureus [31]): 3.9 µg/mL (≈ 17.6 µM); MIC (Staphylococcus aureus [32]): 3.9 µg/mL (≈ 17.6 µM)
